From article PMC4725056 (Nature chemistry, 2015) come the findings set out here.

What all share (format): cell-based, human
One assay has as its system lung cancer H1299 cells. Kind of assay: Cell proliferation. Conditions: DC_AC50 (10 μM).
In assay [1] the test system is p-AMPK and p-ACC1 in H1299 cells. Kind of assay: AMPK and ACC1 phosphorylation. Conditions: together with DC_AC50 (10 μM), 12 hours.
For assay [2], the system named is H1299 cells. Briefly: Measurement of ROS production. Conditions: pretreated with 1 mM or 3 mM NAC for one hour, followed by 5 μM DC_AC50 for 12 hours.
In assay [3] the test system is H1299 cells. Kind of assay: Total cellular copper content by inductively coupled plasma mass spectrometry. The settings on record: copper chelator control. The method, boiled down: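 Total cellular copper in H1299 cells measured by inductively coupled plasma mass spectrometry after test-compound treatment; tetrathiomolybdate served as the copper-chelator control.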

Assay [4] relates to H1299 cells. Kind of assay: Lipid biosynthesis. Conditions: 10 μM compound C together with DC_AC50.

Each structure is given as a SMILES string.

As to `CC(=O)N[C@@H](CS)C(=O)O` [NAC, N-acetyl-L-cysteine], the “rescue of cell-proliferation inhibition by DC_AC50” value in the assay on lung cancer H1299 cells is “partially rescued”. The “rescue of DC_AC50-induced AMPK and ACC1 phosphorylation” value in assay [1] is listed as “failed to rescue”. Further, in the assay on H1299 cells [2], the “rescue of DC_AC50-induced ROS increase” value was “rescued almost completely”.

As for `[SH-].[SH-].[S]=[Mo]=[S]` [TM, tetrathiomolybdate], the “decrease of the total cellular copper content” value in the assay with H1299 cells [3] is about 40%.

`c1cc(-c2cnn3cc(-c4ccc(OCCN5CCCCC5)cc4)cnc23)ccn1` [compound C]: the “rescue of cell-proliferation inhibition by DC_AC50” value in the assay on lung cancer H1299 cells was “partially rescued”. For the same compound, the “rescue of lipid biosynthesis reduced by DC_AC50” value with H1299 cells [4] is reported as “recovered”. In assay [1], the “rescue of DC_AC50-induced AMPK and ACC1 phosphorylation” value is “almost completely reversed”.
